SMILES strings stand for the structures. Converted amounts (≈) assume the structure as drawn.

Broadly, the IC50 is the concentration that gives 50% inhibition.

The first test relates to P388. The test can be described thus: Cytotoxicity against mouse P388 cells after 3 days by MTT assay. The test is classed as functional, cell-based. Particulars: P388, 72 h. A digest of the protocol:
(§1)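 Modified MTT colorimetric assay. Cells seeded at 1000 cells/well and exposed to twofold serial dilutions of compound. Incubation ran 6 days for A-549 and 3 days for KB-16 and P-388. MTT (1 mg/mL) was then added for 5 h at 37 °C, formazan dissolved in DMSO, and absorbance read at 540 nm. IC50 is the concentration giving a 50% absorbance reduction versus untreated cells.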
(In general: Tetrazolium assays rely on reduction of a dye to a coloured formazan, in cell work by metabolically active cells.)
The compound `C=C1CCC[C@H]2[C@](C)(Cc3cc(C(=O)OC)cc(OC(C)=O)c3OC(C)=O)[C@@H](C)CC[C@]12C` displayed an IC50 of 1.9 mg/L (≈ 4.16 µM).

`C=C1CCC[C@H]2[C@](C)(Cc3cc(C(=O)OC)cc(O)c3O)[C@@H](C)CC[C@]12C` [DICTYOCERATIN A]: inhibition was half-maximal at 1.4 mg/L (≈ 3.76 µM) (IC50).

`C=C1CCC[C@H]2[C@](C)(CC3=C(O)C(=O)C=C(OC)C3=O)[C@@H](C)CC[C@]12C` [ILIMAQUINONE] yielded a half-inhibitory concentration (IC50) of 0.2 mg/L (≈ 0.558 µM).

`C=C1CCC[C@H]2[C@](C)(Cc3cc(C(=O)OC)cc(OC)c3OC(C)=O)[C@@H](C)CC[C@]12C` [POLYFIBROSPONGOL A MONOACETATE] showed an IC50 of 3.4 mg/L.

The compound `C=C1CCC[C@H]2[C@](C)(Cc3cc(C(=O)OC)cc(OC)c3O)[C@@H](C)CC[C@]12C` [POLYFIBROSPONGOL A] displayed an IC50 of 0.7 mg/L (≈ 1.81 µM).

In turn, `C=C1CCC[C@H]2[C@](COC(C)=O)(Cc3cc(C(=O)OC)cc(OC)c3OC(C)=O)[C@@H](C)CC[C@]12C` [POLYFIBROSPONGOL B DIACETATE] had an IC50 of more than 50 mg/L.

On to `C=C1CCC[C@H]2[C@](CO)(Cc3cc(C(=O)OC)cc(OC)c3O)[C@@H](C)CC[C@]12C` [POLYFIBROSPONGOL B], for which 1 mg/L (≈ 2.48 µM) corresponded to half-maximal inhibition (IC50).

Test system in the next test: not listed separately
The test can be described thus: Cytotoxicity against human KB16 cells after 3 days by MTT assay. The note with it: KB16, 72 h. It is filed as functional, cell-based. In outline: as §1
The compound `C=C1CCC[C@H]2[C@](C)(Cc3cc(C(=O)OC)cc(OC(C)=O)c3OC(C)=O)[C@@H](C)CC[C@]12C` gave an IC50 of 1.8 mg/L (≈ 3.94 µM).

The compound `C=C1CCC[C@H]2[C@](C)(Cc3cc(C(=O)OC)cc(O)c3O)[C@@H](C)CC[C@]12C` [DICTYOCERATIN A] gave an IC50 of 1.4 mg/L (≈ 3.76 µM).

Turning to `C=C1CCC[C@H]2[C@](C)(CC3=C(O)C(=O)C=C(OC)C3=O)[C@@H](C)CC[C@]12C` [ILIMAQUINONE], it took 0.7 mg/L (≈ 1.95 µM) to reach half-maximal inhibition (IC50).

On to `C=C1CCC[C@H]2[C@](C)(Cc3cc(C(=O)OC)cc(OC)c3OC(C)=O)[C@@H](C)CC[C@]12C` [POLYFIBROSPONGOL A MONOACETATE], for which inhibition was half-maximal at 2.1 mg/L (IC50).

`C=C1CCC[C@H]2[C@](C)(Cc3cc(C(=O)OC)cc(OC)c3O)[C@@H](C)CC[C@]12C` [POLYFIBROSPONGOL A] showed an IC50 of 1.4 mg/L (≈ 3.62 µM).

Consider `C=C1CCC[C@H]2[C@](COC(C)=O)(Cc3cc(C(=O)OC)cc(OC)c3OC(C)=O)[C@@H](C)CC[C@]12C` [POLYFIBROSPONGOL B DIACETATE], for which the half-inhibitory concentration (IC50) is more than 50 mg/L.

With `C=C1CCC[C@H]2[C@](CO)(Cc3cc(C(=O)OC)cc(OC)c3O)[C@@H](C)CC[C@]12C` [POLYFIBROSPONGOL B], it took 2 mg/L (≈ 4.97 µM) to reach half-maximal inhibition (IC50).

Another test has as its system A549. The test can be described thus: Cytotoxicity against human A549 cells after 6 days by MTT assay. It is filed as functional, cell-based. The note with it: A549, 144 h. In outline: as §1
In turn, `C=C1CCC[C@H]2[C@](C)(Cc3cc(C(=O)OC)cc(OC(C)=O)c3OC(C)=O)[C@@H](C)CC[C@]12C` registered an IC50 of 1.5 mg/L (≈ 3.29 µM).

As for `C=C1CCC[C@H]2[C@](C)(Cc3cc(C(=O)OC)cc(O)c3O)[C@@H](C)CC[C@]12C` [DICTYOCERATIN A], 0.7 mg/L (≈ 1.88 µM) corresponded to half-maximal inhibition (IC50).

Turning to `C=C1CCC[C@H]2[C@](C)(CC3=C(O)C(=O)C=C(OC)C3=O)[C@@H](C)CC[C@]12C` [ILIMAQUINONE], the IC50 came out at 0.4 mg/L (≈ 1.12 µM).

For `C=C1CCC[C@H]2[C@](C)(Cc3cc(C(=O)OC)cc(OC)c3OC(C)=O)[C@@H](C)CC[C@]12C` [POLYFIBROSPONGOL A MONOACETATE], half-maximal inhibition (IC50) required 3.1 mg/L.

Compound `C=C1CCC[C@H]2[C@](C)(Cc3cc(C(=O)OC)cc(OC)c3O)[C@@H](C)CC[C@]12C` [POLYFIBROSPONGOL A] had an IC50 of 0.6 mg/L (≈ 1.55 µM).

For `C=C1CCC[C@H]2[C@](COC(C)=O)(Cc3cc(C(=O)OC)cc(OC)c3OC(C)=O)[C@@H](C)CC[C@]12C` [POLYFIBROSPONGOL B DIACETATE], the IC50 is more than 50 mg/L.

Take `C=C1CCC[C@H]2[C@](CO)(Cc3cc(C(=O)OC)cc(OC)c3O)[C@@H](C)CC[C@]12C` [POLYFIBROSPONGOL B]: the IC50 was 1 mg/L (≈ 2.48 µM).

Source of the values: ChEMBL document CHEMBL1145688, “New sesquiterpene hydroquinones from a Taiwanese marine sponge Polyfibrospongia australis” (J Nat Prod, 1997).
